What was measured:
MDCK = test: Cytotoxicity against MDCK cells after 4 days by MTT assay; assay type: cell-based; settings: Canis lupus familiaris, 96 h
Procedure, shortened: (§1)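 MTT microtiter assay; cells kept at 37 °C, 5% CO2 in DMEM with regular passage. Wells seeded with 3,000 cells each, exposed continuously for four days to varying drug concentrations in triplicate, with a drug-free control. MTT read at end of day 4 to give IC50.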

HEK293 = test: Cytotoxicity against human HEK293 cells after 4 days by MTT assay; assay type: cell-based; settings: HEK293, 96 h; procedure, shortened: as §1
[1] = Inhibition of endonuclease activity of Influenza A virus H1N1 RNA-dependent RNA polymerase expressed in Escherichia coli BL21 using 6FAM-TGGCAATATCAGCTCCACA-MGBNFQ as substrate after 5 to 240 mins by fluorescence assay
Procedure, shortened: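 PA_N (pandemic H1N1 endonuclease, residues 1-204, His-tag removed, SEC-purified). Inhibitor serially diluted, DMSO at most 2.5% (v/v). Ex 488/em 518 read at 5, 120, 240 min at 37 °C. IC50 by nonlinear regression of fluorescence change, mean of triplicates ± SEM.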

O=c1[nH]ccc(-c2ccc(F)cc2)c1O
IC50 (MDCK): > 100 µM
IC50 (HEK293): > 100 µM
IC50 [1]: > 200 µM

O=c1[nH]cc(-c2ccccc2)cc1O
IC50 (MDCK): 80 µM
IC50 (HEK293): ≥ 28 µM
IC50 [1]: 2.1 µM

O=c1[nH]cc(-c2ccc(F)cc2)cc1O
IC50 (MDCK): > 100 µM
IC50 (HEK293): > 100 µM
IC50 [1]: 0.73 µM

N#Cc1ccc(-c2c[nH]c(=O)c(O)c2)cc1
IC50 (MDCK): > 100 µM
IC50 (HEK293): > 100 µM
IC50 [1]: 3.83 µM

O=c1[nH]cc(-c2ccc(-c3nnn[nH]3)cc2)cc1O
IC50 (MDCK): > 100 µM
IC50 (HEK293): 80 µM
IC50 [1]: 0.368 µM

O=c1[nH]c(-c2ccccc2)ccc1O
IC50 (MDCK): 60 µM
IC50 (HEK293): ≥ 28 µM
IC50 [1]: 0.87 µM

O=c1[nH]c(-c2ccc(F)cc2)ccc1O
IC50 (MDCK): > 100 µM
IC50 (HEK293): > 100 µM
IC50 [1]: 0.43 µM

N#Cc1ccc(-c2ccc(O)c(=O)[nH]2)cc1
IC50 (MDCK): > 100 µM
IC50 (HEK293): ≥ 28 µM
IC50 [1]: 0.802 µM

O=c1[nH]c(-c2ccc(-c3nnn[nH]3)cc2)ccc1O
IC50 (MDCK): > 100 µM
IC50 (HEK293): ≥ 28 µM
IC50 [1]: 0.085 µM

O=c1[nH]c(-c2ccccc2)c(-c2ccccc2)cc1O
IC50 (MDCK): > 100 µM
IC50 (HEK293): ≥ 28 µM
IC50 [1]: 0.047 µM

O=c1[nH]c(-c2ccc(F)cc2)c(-c2ccc(F)cc2)cc1O
IC50 (MDCK): > 100 µM
IC50 (HEK293): > 100 µM

N#Cc1ccc(-c2cc(O)c(=O)[nH]c2-c2ccc(C#N)cc2)cc1
IC50 (MDCK): 40 µM
IC50 (HEK293): ≥ 28 µM
IC50 [1]: 0.103 µM

O=c1[nH]c(-c2ccc(-c3nnn[nH]3)cc2)c(-c2ccc(-c3nnn[nH]3)cc2)cc1O
IC50 (MDCK): > 100 µM
IC50 (HEK293): > 100 µM
IC50 [1]: 0.285 µM

O=c1[nH]ccc(-c2ccccc2)c1O
IC50 (MDCK): > 100 µM
IC50 (HEK293): > 100 µM
IC50 [1]: 35 µM
